From ChEMBL document CHEMBL1132336, “Synthesis, evaluation, and comparative molecular field analysis of 1-phenyl-3-amino-1,2,3,4-tetrahydronaphthalenes as ligands for histamine H(1) receptors” (J Med Chem, 1999) come the findings set out here.

Where only a bound is given, the exact number is not on record here.

The target in the first experiment is Histamine H1 receptor (Cavia porcellus) (UniProt P31389). As to the kind of experiment: Compound was tested for the displacement of [3H]mepyramine from Histamine H1 receptor by competition binding assay. A digest of the protocol: (§1)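 Membranes from guinea pig brain minus cerebellum (P2 fraction, pre-incubated 15 min at 25 °C, stored at –80 °C). Competition with 2 nM [3H]mepyramine in 50 mM Na+K+-phosphate pH 7.4, 1 h at 30 °C, triplicate tubes. Nonspecific binding defined with 20.0 μM triprolidine. Bound ligand collected on GF/B glass fibre filters, rinsed three times with cold buffer and counted by liquid scintillation.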
Histamine H1 receptor (Cavia porcellus), sequence (P31389 whole entry): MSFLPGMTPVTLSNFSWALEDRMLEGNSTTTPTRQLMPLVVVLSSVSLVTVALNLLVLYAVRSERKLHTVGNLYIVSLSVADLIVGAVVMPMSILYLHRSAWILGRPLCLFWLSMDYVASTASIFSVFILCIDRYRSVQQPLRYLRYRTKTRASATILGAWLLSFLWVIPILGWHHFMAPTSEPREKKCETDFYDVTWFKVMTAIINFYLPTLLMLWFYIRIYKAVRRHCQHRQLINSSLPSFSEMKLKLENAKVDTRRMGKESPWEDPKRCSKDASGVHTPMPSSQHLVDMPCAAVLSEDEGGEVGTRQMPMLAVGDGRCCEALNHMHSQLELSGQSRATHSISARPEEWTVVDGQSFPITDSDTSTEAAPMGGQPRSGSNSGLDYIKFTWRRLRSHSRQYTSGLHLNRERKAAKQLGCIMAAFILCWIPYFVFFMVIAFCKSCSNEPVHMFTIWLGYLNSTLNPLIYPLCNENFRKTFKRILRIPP
On the technique in general: Loss of bound radioactivity is the signal in a displacement assay; it reports binding, not function.
In turn, `OC(CCCN1CCN(c2ncc(F)cn2)CC1)c1ccc(F)cc1` (configuration not stated) showed a K0.5 of 548 nM. On the same count and under the same terms, next, `CN(C)CC/C=C1/c2ccccc2COc2ccccc21`: 0.16 nM. As to `CN(C)CC[C@H](c1ccc(Cl)cc1)c1ccccn1`, the K0.5 stood at 61.6 nM.

In turn, `CN(C)C1Cc2cc(Cl)c(O)cc2C(c2ccccc2)C1` (stereo in doubt; 2) gave a K0.5 of 1.47 nM. Compound `CN(C)CC[C@@H](c1ccc(Cl)cc1)c1ccccn1` displayed a K0.5 of 1.16 nM. On the same count and under the same terms, next, `Cc1ccc(/C(=C\CN2CCCC2)c2ccccn2)cc1`: 0.46 nM; `CN(C)CCOC(c1ccccc1)c1ccccc1`: 6.1 nM.

The species named for another experiment is Cavia porcellus. Put plainly: Compound was tested for the displacement of [3H]mepyramine from Histamine H1 receptor by competition binding assay. A digest of the protocol: as §1
`CN(C)C1CCc2ccccc2C1c1ccccc1` (stereo in doubt; 8) had a K0.5 of more than 2000 nM.

Take `CCN(CC)C1Cc2ccccc2C(c2ccccc2)C1` (configuration not stated): the K0.5 came to 13.3 nM. Still for that read-out and setting: next, `CN(C)C1Cc2ccccc2C(c2ccccc2)C1` (stereo in doubt; 1b): 19.1 nM; `CN(C)c1ccc2c3c(cccc13)-c1ccccc1-2`: 4000 nM; `C=CCN1CC[C@@]2(C)c3cc(O)ccc3C[C@H]1[C@H]2C`: 2000 nM. `CN(C)C1Cc2ccccc2C(c2ccccc2Cl)C1` (configuration not stated) yielded a K0.5 of 42.7 nM. Still for that read-out and setting: with `CN(C)C1Cc2ccccc2C(C)(c2ccccc2)C1` (stereo in doubt; 14) the figure was 40 nM; with `Nc1ccc2c3c(cccc13)-c1ccccc1-2`, 4000 nM; with `CC(C)(C)[C@]1(O)CCN2C[C@H]3c4ccccc4CCc4cccc(c43)[C@@H]2C1`, 405 nM. For the compound `CN(C)C1Cc2cc(O)c(O)cc2C(c2ccccc2)C1` (stereo in doubt; 13), the K0.5 came to 11.8 nM. On the same count and under the same terms, next, `Cc1ccc(C2CC(N(C)C)Cc3ccccc32)cc1` (configuration not stated): 5 nM; `C[N+](C)(C)C1Cc2ccccc2C(c2ccccc2)C1` (stereo in doubt; 25): 107 nM. Still for that read-out and setting: next, `Cc1ccccc1C1CC(N(C)C)Cc2ccccc21` (configuration not stated): 12.7 nM.

Consider `CNC1Cc2ccccc2C(c2ccccc2)C1` (configuration not stated), for which the K0.5 worked out at 64 nM.

Turning to `CN(C)C1CCc2ccccc2C(c2ccccc2)C1` (stereo in doubt; 10), the K0.5 stood at 217 nM.

Compound `CN(C)C1Cc2ccccc2C(C)(c2ccccc2)C1` (stereo in doubt; 15) registered a K0.5 of 4.4 nM. The same measure, in the same setting: next, `CN(C)C1Cc2ccccc2C(c2ccccc2)C1` (stereo in doubt; 1c): 2.45 nM; `CN(C)C1CCc2ccccc2C1` (configuration not stated): 75 nM. Same read-out and setting: with `C[N+](C)(C)C1Cc2ccccc2C(c2ccccc2)C1` (stereo in doubt; 3) the figure was 120 nM; with `CN(C)C1Cc2ccccc2C(c2ccc(F)cc2)C1` (configuration not stated), 2.3 nM; with `CN(C)C1Cc2ccccc2C(c2ccc(Cl)cc2)C1` (configuration not stated), 4.4 nM. On the same count and under the same terms, next, `CN1[C@@H]2CC[C@H]1C[C@@H](OC(=O)C(CO)c1ccccc1)C2` (some centres not stated): 580 nM; `CN(C)C1Cc2ccccc2C(c2ccccc2)C1` (stereo in doubt; 1a): 1.07 nM; `CN(C)C1Cc2cc(O)c(O)cc2C(c2ccccc2)C1` (stereo in doubt; 12): 69 nM. In turn, `CN(C)C1Cc2ccccc2C(c2ccccc2)C1` (stereo in doubt; 1d) showed a K0.5 of 111 nM.
